Data reported in ChEMBL document CHEMBL2057071, “Hit-to-lead investigation of a series of novel combined dopamine D2 and muscarinic M1 receptor ligands with putative antipsychotic and pro-cognitive potential” (Bioorg Med Chem Lett, 2012).

Assays:
D(2) dopamine receptor [1] = molecular target: T1, D(2) dopamine receptor (Homo sapiens, UniProt P14416); assay: Displacement of [3H]raclopride from human D2L receptor expressed in CHO cells after 60 mins by scintillation proximity assay; format: cell-based
Liver microsomes [2] = assay: Intrinsic clearance in human liver microsomes at 1 uM after 60 mins; format: ADME, Microsome; conditions: 1 h
[3] = molecular target: T2, Muscarinic acetylcholine receptor M1 (Homo sapiens, UniProt P11229); assay: Agonist activity at human M1 receptor expressed in CHO-K1 cells assessed as calcium mobilization for 6 mins by Calcium4-based staining; format: functional, cell-based
T2 sequence (P11229 whole entry): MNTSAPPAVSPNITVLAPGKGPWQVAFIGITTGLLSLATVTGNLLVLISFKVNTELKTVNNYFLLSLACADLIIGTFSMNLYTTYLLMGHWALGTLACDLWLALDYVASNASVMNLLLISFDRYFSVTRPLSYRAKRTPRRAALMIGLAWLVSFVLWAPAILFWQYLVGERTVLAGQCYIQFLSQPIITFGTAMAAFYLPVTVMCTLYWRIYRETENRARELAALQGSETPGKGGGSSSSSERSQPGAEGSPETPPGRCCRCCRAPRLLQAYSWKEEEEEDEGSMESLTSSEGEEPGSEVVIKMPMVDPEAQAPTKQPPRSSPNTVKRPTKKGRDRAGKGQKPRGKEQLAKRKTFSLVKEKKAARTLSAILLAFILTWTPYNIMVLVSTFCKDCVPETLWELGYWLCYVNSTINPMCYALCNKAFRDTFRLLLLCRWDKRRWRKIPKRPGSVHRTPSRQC

[4] = molecular target: T3, Muscarinic acetylcholine receptor M1 (Homo sapiens) (UniProt P11229); assay: Agonist activity at human M1 receptor expressed in CHO-K1 cells assessed as calcium mobilization at 10 uM for 6 mins by Calcium4-based staining; format: functional, cell-based
T3 sequence (whole entry): T2 sequence (P11229 whole entry)
Outline: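 Functional agonism read as percent activity at 10 µM test concentration when no EC₅₀ could be established; means of two experiments.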

[5] = Lipophilicity, logP of the compound; format: physicochemical; conditions: octanol/water
[6] = Dissociation constant, pKa of the compound; format: physicochemical
[7] = molecular target: Voltage-gated inwardly rectifying potassium channel KCNH2 (Homo sapiens, UniProt Q12809); assay: Inhibition of human ERG expressed in CHO cells after 30 mins by Rb+ flux assay
D(2) dopamine receptor [8] = molecular target: T1, D(2) dopamine receptor; assay: Displacement of [3H]raclopride from human D2L receptor expressed in CHO cells at 10 uM after 60 mins by scintillation proximity assay; format: cell-based
[9] = molecular target: Muscarinic acetylcholine receptor M3 (Homo sapiens) (UniProt P20309); assay: Agonist activity at human muscarinic M3 receptor expressed in BHK-21 cells assessed as calcium mobilization atb 10 uM for 6 mins by Calcium4-based staining relative to acetylcholine; format: functional, cell-based
[10] = molecular target: Muscarinic acetylcholine receptor M1 (Homo sapiens, UniProt P11229, Y381A); assay: Agonist activity at human muscarinic M1 receptor Y381A mutant expressed in BHK-21 cells assessed as calcium mobilization for 6 mins by Calcium4-based staining; format: functional, cell-based
[11] = molecular target: T4, Muscarinic acetylcholine receptor M4 (Homo sapiens) (UniProt P08173); assay: Agonist activity at human muscarinic M4 receptor expressed in BHK-21 cells assessed as calcium mobilization at 10 uM for 6 mins by Calcium4-based staining relative to acetylcholine; format: functional, cell-based
T4 sequence (whole entry): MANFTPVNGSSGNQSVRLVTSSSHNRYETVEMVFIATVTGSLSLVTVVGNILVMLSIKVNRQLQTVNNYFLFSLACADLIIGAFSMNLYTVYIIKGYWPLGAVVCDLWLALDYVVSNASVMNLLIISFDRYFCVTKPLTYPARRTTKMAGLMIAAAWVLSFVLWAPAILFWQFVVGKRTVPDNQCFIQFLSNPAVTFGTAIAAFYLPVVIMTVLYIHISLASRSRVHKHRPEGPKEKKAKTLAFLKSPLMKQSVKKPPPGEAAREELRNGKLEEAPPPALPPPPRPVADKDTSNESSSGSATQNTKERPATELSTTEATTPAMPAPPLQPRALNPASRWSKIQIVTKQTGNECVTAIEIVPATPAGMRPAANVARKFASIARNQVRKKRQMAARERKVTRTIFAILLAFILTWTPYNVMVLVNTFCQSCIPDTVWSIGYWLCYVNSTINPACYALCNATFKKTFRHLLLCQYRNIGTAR

[12] = Plasma clearance in […] Sprague-Dawley rat; format: ADME, organism-based
Liver microsomes [13] = assay: Intrinsic clearance in rat liver microsomes at 1 uM after 60 mins; format: ADME, Microsome; conditions: 1 h
[14] = molecular target: T5, Muscarinic acetylcholine receptor M5 (Homo sapiens) (UniProt P08912); assay: Agonist activity at human muscarinic M5 receptor expressed in BHK-21 cells assessed as calcium mobilization at 10 uM for 6 mins by Calcium4-based staining relative to acetylcholine; format: functional, cell-based
T5 sequence (whole entry): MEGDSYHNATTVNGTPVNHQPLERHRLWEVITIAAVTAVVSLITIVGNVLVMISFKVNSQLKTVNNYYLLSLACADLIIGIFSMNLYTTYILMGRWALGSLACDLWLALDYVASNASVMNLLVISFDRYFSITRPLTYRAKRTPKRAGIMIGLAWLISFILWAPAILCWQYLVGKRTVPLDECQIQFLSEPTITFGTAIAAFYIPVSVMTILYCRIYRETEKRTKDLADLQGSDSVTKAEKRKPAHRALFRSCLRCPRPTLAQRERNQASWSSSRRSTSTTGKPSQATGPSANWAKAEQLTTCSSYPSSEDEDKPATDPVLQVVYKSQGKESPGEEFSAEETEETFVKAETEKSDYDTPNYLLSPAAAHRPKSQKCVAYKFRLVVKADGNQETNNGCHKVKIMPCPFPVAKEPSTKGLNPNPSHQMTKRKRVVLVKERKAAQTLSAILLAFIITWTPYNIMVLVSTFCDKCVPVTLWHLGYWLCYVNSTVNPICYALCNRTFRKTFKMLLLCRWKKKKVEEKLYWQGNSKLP

[15] = molecular target: T6, Muscarinic acetylcholine receptor M2 (Homo sapiens) (UniProt P08172); assay: Agonist activity at human muscarinic M2 receptor expressed in CHO-K1 cells assessed as calcium mobilization at 10 uM for 6 mins by Calcium4-based staining relative to acetylcholine; format: functional, cell-based
T6 sequence (whole entry): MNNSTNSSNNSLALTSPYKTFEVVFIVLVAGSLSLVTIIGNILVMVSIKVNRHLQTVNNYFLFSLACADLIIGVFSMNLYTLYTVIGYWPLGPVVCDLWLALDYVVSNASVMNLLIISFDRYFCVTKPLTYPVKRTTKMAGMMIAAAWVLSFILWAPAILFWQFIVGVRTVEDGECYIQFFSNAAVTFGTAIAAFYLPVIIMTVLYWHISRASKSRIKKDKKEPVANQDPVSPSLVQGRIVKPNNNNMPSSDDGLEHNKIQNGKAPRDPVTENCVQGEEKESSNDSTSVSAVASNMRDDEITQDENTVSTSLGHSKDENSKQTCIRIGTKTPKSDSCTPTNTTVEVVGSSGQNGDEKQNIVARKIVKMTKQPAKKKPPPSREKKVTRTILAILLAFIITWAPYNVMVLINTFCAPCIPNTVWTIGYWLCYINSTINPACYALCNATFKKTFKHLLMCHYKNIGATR

Hepatocyte = assay: Intrinsic clearance in Sprague-Dawley rat hepatocytes at 1 uM after 60 mins; format: ADME, cell-based; conditions: 1 h

T1 sequence (P14416 whole entry): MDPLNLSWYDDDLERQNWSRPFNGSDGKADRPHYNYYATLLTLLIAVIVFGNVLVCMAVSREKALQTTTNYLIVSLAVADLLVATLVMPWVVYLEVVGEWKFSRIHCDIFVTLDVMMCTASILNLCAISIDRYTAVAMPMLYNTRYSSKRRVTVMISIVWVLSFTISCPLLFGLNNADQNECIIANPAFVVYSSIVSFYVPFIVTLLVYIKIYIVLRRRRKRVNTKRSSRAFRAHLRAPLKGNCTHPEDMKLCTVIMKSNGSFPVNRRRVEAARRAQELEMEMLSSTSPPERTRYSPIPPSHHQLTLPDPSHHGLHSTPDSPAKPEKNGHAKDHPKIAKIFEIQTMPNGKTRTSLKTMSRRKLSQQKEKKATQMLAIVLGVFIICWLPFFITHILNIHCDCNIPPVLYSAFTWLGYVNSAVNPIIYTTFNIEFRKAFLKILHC
Chain of Voltage-gated inwardly rectifying potassium channel KCNH2 (Q12809 whole entry): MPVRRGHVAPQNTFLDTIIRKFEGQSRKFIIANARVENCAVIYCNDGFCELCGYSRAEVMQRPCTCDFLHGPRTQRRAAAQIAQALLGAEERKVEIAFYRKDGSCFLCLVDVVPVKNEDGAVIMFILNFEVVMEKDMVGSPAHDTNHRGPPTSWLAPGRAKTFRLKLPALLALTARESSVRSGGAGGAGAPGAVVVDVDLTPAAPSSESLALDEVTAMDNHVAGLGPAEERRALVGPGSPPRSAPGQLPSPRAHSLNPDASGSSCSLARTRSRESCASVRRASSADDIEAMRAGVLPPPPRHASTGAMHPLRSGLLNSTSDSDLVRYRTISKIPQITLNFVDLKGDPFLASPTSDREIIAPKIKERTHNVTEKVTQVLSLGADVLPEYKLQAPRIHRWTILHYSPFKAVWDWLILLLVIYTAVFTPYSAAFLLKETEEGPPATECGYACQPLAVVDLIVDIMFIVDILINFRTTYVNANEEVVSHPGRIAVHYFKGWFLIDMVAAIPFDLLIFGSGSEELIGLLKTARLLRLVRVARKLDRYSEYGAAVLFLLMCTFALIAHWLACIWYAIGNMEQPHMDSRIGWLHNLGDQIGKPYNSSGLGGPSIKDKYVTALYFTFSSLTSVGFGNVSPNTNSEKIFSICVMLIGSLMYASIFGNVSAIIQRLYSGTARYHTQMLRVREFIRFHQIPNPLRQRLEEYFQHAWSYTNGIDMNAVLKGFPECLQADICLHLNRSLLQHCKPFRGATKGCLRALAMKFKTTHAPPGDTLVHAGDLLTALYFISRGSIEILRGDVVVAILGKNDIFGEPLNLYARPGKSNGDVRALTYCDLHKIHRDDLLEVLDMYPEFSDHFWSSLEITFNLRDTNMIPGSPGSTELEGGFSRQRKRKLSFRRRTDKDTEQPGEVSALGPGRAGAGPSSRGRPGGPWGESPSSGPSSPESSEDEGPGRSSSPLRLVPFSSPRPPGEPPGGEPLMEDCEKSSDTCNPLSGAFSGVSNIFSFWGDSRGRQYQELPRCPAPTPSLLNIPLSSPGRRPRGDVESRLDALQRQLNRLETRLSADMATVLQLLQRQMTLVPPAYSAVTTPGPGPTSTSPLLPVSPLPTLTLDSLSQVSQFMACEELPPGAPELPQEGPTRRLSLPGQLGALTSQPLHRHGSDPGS
Chain of Muscarinic acetylcholine receptor M3 (Homo sapiens) (P20309 whole entry, looked up): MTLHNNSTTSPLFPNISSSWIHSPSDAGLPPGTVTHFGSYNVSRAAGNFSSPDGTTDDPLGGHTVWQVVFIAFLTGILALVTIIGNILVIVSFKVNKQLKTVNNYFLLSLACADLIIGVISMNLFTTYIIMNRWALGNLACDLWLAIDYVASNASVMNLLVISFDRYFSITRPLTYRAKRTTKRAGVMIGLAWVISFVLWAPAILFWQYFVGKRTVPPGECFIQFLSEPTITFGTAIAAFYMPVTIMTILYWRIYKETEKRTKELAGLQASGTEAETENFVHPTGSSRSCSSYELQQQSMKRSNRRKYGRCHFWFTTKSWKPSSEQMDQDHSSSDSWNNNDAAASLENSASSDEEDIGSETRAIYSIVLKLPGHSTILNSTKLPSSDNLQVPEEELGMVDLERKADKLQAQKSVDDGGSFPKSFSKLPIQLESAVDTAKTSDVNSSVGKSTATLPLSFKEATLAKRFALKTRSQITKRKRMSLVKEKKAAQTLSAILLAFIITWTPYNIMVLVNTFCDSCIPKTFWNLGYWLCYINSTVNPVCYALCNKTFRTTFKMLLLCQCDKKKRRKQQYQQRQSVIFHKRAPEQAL
Chain of Muscarinic acetylcholine receptor M1 (Homo sapiens, UniProt P11229, Y381A) (P11229 whole entry Y381A): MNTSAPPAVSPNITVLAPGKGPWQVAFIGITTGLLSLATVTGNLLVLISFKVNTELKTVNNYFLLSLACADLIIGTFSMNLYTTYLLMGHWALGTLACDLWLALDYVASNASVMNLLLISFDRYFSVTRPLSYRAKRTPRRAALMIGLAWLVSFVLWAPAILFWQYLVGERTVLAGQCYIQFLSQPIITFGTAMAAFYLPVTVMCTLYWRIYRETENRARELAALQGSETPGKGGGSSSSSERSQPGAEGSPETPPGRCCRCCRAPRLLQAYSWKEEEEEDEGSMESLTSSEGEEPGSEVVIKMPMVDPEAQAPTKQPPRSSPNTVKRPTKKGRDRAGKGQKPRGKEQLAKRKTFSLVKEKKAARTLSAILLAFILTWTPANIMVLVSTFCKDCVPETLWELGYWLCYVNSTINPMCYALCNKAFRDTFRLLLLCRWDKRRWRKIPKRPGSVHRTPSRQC

Compound | Ki (D(2) dopamine receptor [1]) | CLH (Liver microsomes [2]) | EC50 [3] | Emax [4] | IC50 [7] | further results
O=C1CCc2cccnc2N1CCCN1CCC(n2c(=O)[nH]c3ccccc32)CC1 | 600 nM | 1.3 L/min | 20 nM | – | – | –
O=C1CCc2ncccc2N1CCCN1CCC(n2c(=O)[nH]c3ccccc32)CC1 | 2200 nM | 2.8 L/min | 12 nM | – | – | –
O=C1CCc2ccncc2N1CCCN1CCC(n2c(=O)[nH]c3ccccc32)CC1 | – | 3.6 L/min | – | 7% | – | Activity (D(2) dopamine receptor [8]): 55%
CC(=O)OCC[N+](C)(C)C | – | – | – | – | – | Emax [9]: 100%
O=C1COc2ccccc2N1CCCN1CCC(n2c(=O)[nH]c3cccnc32)CC1 | 1250 nM | 3.5 L/min | 1700 nM | – | 13000 nM | –
O=C1COc2ccccc2N1CCCN1CCC(n2c(=O)[nH]c3cnccc32)CC1 | 1350 nM | 1.7 L/min | – | 4% | 46000 nM | –
O=C1CCc2cnccc2N1CCCN1CCC(n2c(=O)[nH]c3ccccc32)CC1 | 1100 nM | 9.4 L/min | – | 0% | – | –
O=C1COc2ccccc2N1CCCN1CCC(n2c(=O)[nH]c3ncccc32)CC1 | 650 nM | 2.6 L/min | – | 8% | – | –
O=c1[nH]c2ccccc2n1C1CCN(CCOc2ccccc2)CC1 [OXIPEROMIDE] | 5.5 nM | 1.4 L/min | 400 nM | – | – | logP [5]: 3.4; pKa [6]: 7.4
O=C(Cc1ccccc1)NC1CCN(CCCN2C(=O)COc3ccccc32)CC1 | > 5000 nM | 3.4 L/min | – | – | 20000 nM | logP [5]: 2.4; pKa [6]: 7.9
O=C1COc2ccccc2N1CCCN1CCC(n2c(=O)[nH]c3ccncc32)CC1 | > 9500 nM | 0.9 L/min | 1200 nM | – | > 50000 nM | –

Further lines, with some results ahead:

Ki (D(2) dopamine receptor [1]) | CLH (Liver microsomes [2]) | EC50 [3] | Emax [4] | Compound | IC50 [7] | further results
90 nM | 7.8 L/min | – | 23% | O=C1CCc2ccc(F)cc2N1CCCN1CCC(n2c(=O)[nH]c3ccccc32)CC1 | – | –
41 nM | 12 L/min | – | 22% | O=C1COc2ccccc2N1CCCN1CCC(n2c(=O)[nH]c3cccc(F)c32)CC1 | – | –
60 nM | 4.2 L/min | 68 nM | – | O=C1CCc2c(F)cccc2N1CCCN1CCC(n2c(=O)[nH]c3ccccc32)CC1 | – | –
6.5 nM | 6.2 L/min | – | 24% | O=C1CCc2cc(F)ccc2N1CCCN1CCC(n2c(=O)[nH]c3ccccc32)CC1 | – | –
16 nM | 5.1 L/min | 73 nM | – | O=C1COc2ccccc2N1CCCN1CCC(n2c(=O)[nH]c3ccccc32)CC1 | – | –
42 nM | 9 L/min | 160 nM | – | O=C1CCc2ccccc2N1CCCN1CCC(c2ccc3[nH]ccc3c2)CC1 | 4400 nM | logP [5]: 4.1; pKa [6]: 9
95 nM | 5.5 L/min | 300 nM | – | O=C1CCc2cccc(F)c2N1CCCN1CCC(n2c(=O)[nH]c3ccccc32)CC1 | – | –
2.5 nM | 8.8 L/min | 66 nM | – | O=C1COc2ccccc2N1CCCN1CCC(n2c(=O)[nH]c3cc(F)ccc32)CC1 | 1900 nM | –
55 nM | 2.3 L/min | – | 31% | O=C1CCc2ccccc2N1OCCN1CCC(n2c(=O)[nH]c3ccccc32)CC1 | – | –
14 nM | 8.7 L/min | 44 nM | – | O=C1COc2ccccc2N1CCCN1CCC(n2c(=O)[nH]c3ccc(F)cc32)CC1 | 4400 nM | –
9.5 nM | 3.9 L/min | 110 nM | – | O=C1CCc2ccccc2N1CCCN1CCC(n2c(=O)[nH]c3ccccc32)CC1 | – | logP [5]: 2.8; EC50 [10]: 6.3 nM; pKa [6]: 7.6; Emax [11]: 8%; CL/F [12]: 50 mL/min/kg; CLH (Liver microsomes [13]): 130 mL/min; Emax [14]: 0%; Emax [15]: 0%; CLH (Hepatocyte): 160 mL/min; Emax [9]: 0%
15 nM | 13 L/min | 110 nM | – | O=C1COc2ccccc2N1CCCN1CCC(n2c(=O)[nH]c3c(F)cccc32)CC1 | 3400 nM | –
